Experiments:
Mus musculus [1] = experiment: Antiinflammatory activity in Swiss Albino mouse assessed as inhibition of carrageenan-induced TNFalpha production in serum at 25 mg/kg, po administered 30 mins before carrageenan challenge after 30 mins by ELISA (reference value: 15.48 +/- 0.31 ng/ml); format: functional
Mus musculus [2] = experiment: Antiinflammatory activity in Swiss Albino mouse assessed as inhibition of carrageenan-induced IL-6 production in serum at 25 mg/kg, po administered 30 mins before carrageenan challenge after 30 mins by ELISA (reference value: 23.8 +/- 2.5 ng/ml); format: functional
Mus musculus [3] = experiment: Antiinflammatory activity in Swiss Albino mouse assessed as inhibition of carrageenan-induced paw edema at 25 mg/kg, po administered 30 mins before carrageenan challenge relative to vehicle-treated control; format: functional; parameters: scale not given: the % may be the effect or the level left
Outline: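 Male Swiss albino mice, 25–32 g, six per group, given drug in 1% CMC orally 30 min before subplantar right hind paw injection of carrageenan (1% w/v in 0.9% saline, 0.05 mL/mouse). […] Mean ± SEM, one-way ANOVA/Bonferroni.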

Mus musculus [4] = experiment: Analgesic activity in Swiss Albino mouse assessed as inhibition of acetic acid-induced writhing at 25 mg/kg, po administered 30 mins before to acetic acid challenge measured for 15 mins relative to vehicle-treated control; format: functional; parameters: scale not given: the % may be the effect or the level left
Outline: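 Male Swiss albino mice, 25–32 g, n=6/group, dosed by oral gavage (5 mL/kg) in 1% CMC; vehicle controls. Mice habituated 30 min in test cage. Writhing induced by 0.1 mL 1% acetic acid ip at 30 min post-dose. Abdominal contractions counted for 15 min from the 5th min after injection. % protection = (n−n0)/n × 100 using group mean writhes. Mean ± SEM, one-way ANOVA/Bonferroni.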

[5] = molecular target: T1, Prostaglandin G/H synthase 1 (Ovis aries, UniProt P05979); experiment: Inhibition of ovine COX1 using arachidonic acid as substrate assessed as conversion of PGH2 to PGF2alpha after 10 mins by EIA
T1 sequence (P05979 whole entry): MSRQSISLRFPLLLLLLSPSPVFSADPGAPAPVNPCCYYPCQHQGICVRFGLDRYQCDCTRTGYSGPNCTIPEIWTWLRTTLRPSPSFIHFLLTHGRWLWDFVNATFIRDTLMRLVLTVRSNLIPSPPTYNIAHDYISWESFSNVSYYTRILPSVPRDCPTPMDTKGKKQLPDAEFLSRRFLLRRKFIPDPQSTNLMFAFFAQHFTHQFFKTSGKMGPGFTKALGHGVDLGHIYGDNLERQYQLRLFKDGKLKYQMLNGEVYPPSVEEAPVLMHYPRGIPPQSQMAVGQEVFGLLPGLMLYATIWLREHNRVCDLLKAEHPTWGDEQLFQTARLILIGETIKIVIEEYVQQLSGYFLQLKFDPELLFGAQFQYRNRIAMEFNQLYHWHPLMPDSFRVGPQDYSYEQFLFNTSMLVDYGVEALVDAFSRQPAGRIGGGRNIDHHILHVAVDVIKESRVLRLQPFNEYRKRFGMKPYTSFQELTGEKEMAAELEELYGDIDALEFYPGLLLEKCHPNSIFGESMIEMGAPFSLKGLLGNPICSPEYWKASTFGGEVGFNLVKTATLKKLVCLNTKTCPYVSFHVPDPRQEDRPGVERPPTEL
Outline: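 Ovine COX-1 EIA kit: enzyme with heme and DMSO-dissolved sample in 0.1 M Tris-HCl pH 8, 5 mM EDTA, 2 mM phenol, preincubated 10 min at 37 °C; arachidonic acid added (final 100 µM), stopped after 2 min with HCl, SnCl2 reduction 5 min RT; PGF2α by EIA (18 h RT, Ellman's, 410 nm). IC50 versus untreated control incubations.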

| SMILES | Activity (Mus musculus [1]) [ng/mL] | Activity (Mus musculus [2]) [ng/mL] | Activity (Mus musculus [3]) [%] | Activity (Mus musculus [4]) [%] | IC50 [5] [µM] |
| --- | --- | --- | --- | --- | --- |
| O=C1CC(Nc2ccccc2Nc2ccc(Cl)nn2)=NN1 | 13.2 | 21.4 | 11.2 | 33.4 | – |
| O=C1CC(Nc2ccccc2Nc2ccc(Nc3ccccc3F)nn2)=NN1 | 11.2 | 17.3 | 11.2 | 36.1 | – |
| O=C1CC(Nc2ccccc2Nc2ccc(N3CCOCC3)nn2)=NN1 | 7.2 | 11.8 | 62.3 | 63.7 | 2.86 |
| O=C1CC(Nc2ccccc2Nc2ccc(N3CCCCC3)nn2)=NN1 | 7.5 | 16.5 | 59.4 | 55.6 | 3.15 |
| O=C1CC(Nc2ccccc2Nc2ccc(Nc3cccc([N+](=O)[O-])c3)nn2)=NN1 | 13.5 | 18.3 | 5.4 | 13.2 | – |
| O=C1CC(Nc2ccccc2Nc2ccc(Nc3ccccc3Cl)nn2)=NN1 | 6.4 | 10.65 | 54.3 | 57.2 | 4.02 |
| CCOc1ccc(Nc2ccccc2NC2=NNC(=O)C2)nn1 | 12.4 | 22.4 | 10.2 | 18.2 | – |
| O=C1CC(Nc2ccccc2Nc2ccc(Nc3ccc(Cl)cc3)nn2)=NN1 | 7.12 | 9.76 | 35.4 | 68.3 | 4.46 |
| NC(=O)c1ccccc1Nc1ccc(Nc2ccccc2NC2=NNC(=O)C2)nn1 | 12.5 | 22.3 | 18.2 | 13.2 | – |
| CN1CCN(c2ccc(Nc3ccccc3NC3=NNC(=O)C3)nn2)CC1 | 9.34 | 19.5 | 35.3 | 41.2 | – |
| NC(=O)c1ccccc1Oc1ccc(Nc2ccccc2NC2=NNC(=O)C2)nn1 | 11.98 | 22.6 | 9.3 | 14.2 | – |
| NS(=O)(=O)c1ccc(Nc2ccc(Nc3ccccc3NC3=NNC(=O)C3)nn2)cc1 | 16.7 | 21.43 | 15.4 | 11.3 | – |
| O=C([O-])Cc1ccccc1Nc1c(Cl)cccc1Cl.[Na+] [DICLOFENAC SODIUM] | 5.01 | 7.6 | 61.5 | 83.3 | – |

Reference: ChEMBL document CHEMBL3232819, “Synthesis and biological evaluation of new pyrazolone-pyridazine conjugates as anti-inflammatory and analgesic agents” (Bioorg Med Chem, 2014)
